This note sets out measurements from ChEMBL document CHEMBL1130266, “Monoaryl- and bisaryldihydroxytropolones as potent inhibitors of inositol monophosphatase” (J Med Chem, 1997).

A short description of the experiment: Concentration required to inhibit the activity of inositol monophosphatase by 50%. In short, it runs like this: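 Human recombinant IMPase expressed in E. coli and purified to homogeneity. […] Enzyme adjusted so ≤10% substrate used. Duplicate rates at six inhibitor concentrations plus no-inhibitor control, fitted to v = V0/(1+[I]/IC50).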

As usually defined, the IC50 is the concentration that inhibits the measured activity by half.

The compound `O=c1c(O)c(-c2cc3ccccc3o2)cc(-c2cc3ccccc3o2)c(O)c1O` showed an IC50 of 40 µM.

In turn, `O=Cc1cccc(-c2cc(-c3cccc(C=O)c3)c(O)c(=O)c(O)c2O)c1` showed an IC50 of more than 100 µM.

Compound `O=c1ccc(-c2cccc(-c3nnc(-c4ccc5ccccc5c4)o3)c2)c(O)c(O)c1O` registered an IC50 of 40 µM.

In turn, `O=c1ccc(-c2ccc3ccccc3c2)c(O)c(O)c1O` registered an IC50 of more than 100 µM.

With `O=c1c(O)c(-c2ccccc2F)cc(-c2ccccc2F)c(O)c1O`, the IC50 is more than 200 µM.

In turn, `NCCc1ccc(-c2ccc(=O)c(O)c(O)c2O)cc1` showed an IC50 of 90 µM.

For `CC(=O)Nc1cccc(-c2ccc(=O)c(O)c(O)c2O)c1`, half-maximal inhibition (IC50) was put at 20 µM.

Regarding `O=c1ccc(-c2ccc(O)cc2)c(O)c(O)c1O`, the IC50 was found to be 10 µM.

`O=c1c(O)c(-c2ccc(C(F)(F)F)cc2)cc(-c2ccc(C(F)(F)F)cc2)c(O)c1O` returned a half-inhibitory concentration (IC50) of 200 µM.

In the case of `O=c1c(O)c(-c2ccc(O)cc2)cc(-c2ccc(O)cc2)c(O)c1O`, the midpoint of inhibition, the IC50, lay at 10 µM.

The compound `O=c1ccc(-c2cncnc2)c(O)c(O)c1O` yielded an IC50 of 10 µM.

Take `O=c1c(O)c(O)ccc(-c2cccc(O)c2O)c1O`: half-maximal inhibition (IC50) was put at 7 µM.

`O=c1c(O)c(O)ccc(-c2ccsc2)c1O` registered an IC50 of 25 µM.

As to `O=c1c(O)cccc(O)c1O`, the IC50 was determined as 10 µM.

The compound `O=c1c(O)c(O)ccc(-c2ccc(C(F)(F)F)cc2)c1O` registered an IC50 of 130 µM.

In the case of `N#Cc1cccc(-c2ccc(=O)c(O)c(O)c2O)c1`, it took 4 µM to reach half-maximal inhibition (IC50).

Turning to `O=Cc1cccc(-c2ccc(O)c(O)c(=O)c2O)c1`, half-maximal inhibition (IC50) was put at 20 µM.

With `O=c1c(O)c(O)ccc(-c2cc(C(F)(F)F)cc(C(F)(F)F)c2)c1O`, half-maximal inhibition (IC50) required 10 µM.

With `O=c1c(O)c(-c2cccc(-c3nnc(-c4ccc5ccccc5c4)o3)c2)cc(-c2cccc(-c3nnc(-c4ccc5ccccc5c4)o3)c2)c(O)c1O`, the half-inhibitory concentration (IC50) was more than 200 µM.

With `O=c1ccc(-c2cccc3ccccc23)c(O)c(O)c1O`, 20 µM corresponded to half-maximal inhibition (IC50).

The compound `O=c1c(O)c(-c2ccsc2)cc(-c2ccsc2)c(O)c1O` registered an IC50 of 35 µM.

As to `O=c1cccc(-c2ccccc2)c(O)c1O`, half-maximal inhibition (IC50) was put at 200 µM.

For the compound `O=c1c(O)c(-c2cccc(C(F)(F)F)c2)cc(-c2cccc(C(F)(F)F)c2)c(O)c1O`, the IC50 is more than 200 µM.

Compound `O=c1ccc(-c2ccccc2F)c(O)c(O)c1O` registered an IC50 of 65 µM.

Turning to `O=c1c(O)c(-c2cc(C(F)(F)F)cc(C(F)(F)F)c2)cc(-c2cc(C(F)(F)F)cc(C(F)(F)F)c2)c(O)c1O`, the midpoint of inhibition, the IC50, lay at 70 µM.

For `O=c1c(O)c(-c2ccc3ccccc3c2)cc(-c2ccc3ccccc3c2)c(O)c1O`, the IC50 was more than 100 µM.

The compound `O=c1c(O)c(O)ccc(-c2cccc([N+](=O)[O-])c2)c1O` returned an IC50 of 8 µM.

With `O=c1c(O)c(O)ccc(-c2cc3ccccc3o2)c1O`, the half-inhibitory concentration (IC50) is 7 µM.

Compound `O=c1c(O)c(Br)cc(Br)c(O)c1O` had an IC50 of 10 µM.

With `CC(=O)Nc1cccc(-c2cc(-c3cccc(NC(C)=O)c3)c(=O)c(O)c(O)c2O)c1`, the IC50 was found to be 65 µM.

Take `O=c1c(O)c(O)ccc(-c2cccs2)c1O`: it took 15 µM to reach half-maximal inhibition (IC50).

`N#Cc1cccc(-c2cc(-c3cccc(C#N)c3)c(O)c(=O)c(O)c2O)c1` came in with an IC50 of 30 µM.

For `O=c1c(O)c(-c2cccc3ccccc23)cc(-c2cccc3ccccc23)c(O)c1O`, the IC50 was more than 100 µM.

`O=c1ccc(CCCCO)c(O)c(O)c1O` gave an IC50 of 5 µM.

On to `O=c1ccc(-c2ccccc2)c(O)c(O)c1O`, for which the midpoint of inhibition, the IC50, lay at 20 µM.

`O=c1c(O)c(O)ccc(-c2cccc(C(F)(F)F)c2)c1O` returned an IC50 of 10 µM.

Turning to `O=c1c(O)c(-c2cccc([N+](=O)[O-])c2)cc(-c2cccc([N+](=O)[O-])c2)c(O)c1O`, the IC50 worked out at 20 µM.

For `O=c1c(O)c(O)ccc2cc(O)c(O)c(O)c12`, the 50% inhibitory concentration (IC50) was more than 200 µM.
